In ChEMBL document CHEMBL4689842, “EUbOPEN Chemogenomics Library wave 1” (2021):

What was measured:
Type in all cases: toxicity, cell-based
Fibroblast [1] = experiment: Incucyte cell viability with human fibroblast; settings: 10 µM, compound concentration 10 uM; further: filed as whole numbers so only -1 and 0 and 1 occur
U2OS = experiment: Incucyte cell viability with U2OS; settings: human, 10 µM, compound concentration 10 uM; further: filed as whole numbers so only -1 and 0 and 1 occur
Fibroblast [2] = experiment: Multiplex assay against human fibroblast
Procedure, shortened: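 Live cells carried four stains from seeding: Hoechst33342, BioTracker Green Microtubule Cytoskeleton Dye, MitoTracker Red and Annexin V Alexa Fluor 680. They were imaged on a CQ1 microscope at 37°C and 5% CO2 after compound addition. Using CellPathfinder machine-learning gating, cells were split into Hoechst high-intensity objects or normal cells, normal cells into healthy, pyknosed or fragmented nuclei, and pyknosed cells into mitotic or apoptotic; tubulin, mitochondrial-mass and membrane-permeability phenotypes are per cents of healthy-nucleus cells.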

HEK-293T = experiment: Incucyte cell viability with HEK293T; settings: human, 10 µM, compound concentration 10 uM; further: filed as whole numbers so only -1 and 0 and 1 occur
[3] = 6 h, replicate number 1, timepoint 6 hours
[4] = 12 h, replicate number 1, timepoint 12 hours
[5] = 18 h, replicate number 1, timepoint 18 hours
[6] = 24 h, replicate number 1, timepoint 24 hours
[7] = 12 h, 1 µM, compound concentration 1 uM, replicate 1
[8] = 12 h, 1 µM, compound concentration 1 uM, replicate 2
[9] = 12 h, 10 µM, compound concentration 10 uM, replicate 1
[10] = 12 h, 10 µM, compound concentration 10 uM, replicate 2
[11] = 24 h, 1 µM, compound concentration 1 uM, replicate 1
[12] = 24 h, 1 µM, compound concentration 1 uM, replicate 2
[13] = 24 h, 10 µM, compound concentration 10 uM, replicate 1
[14] = 24 h, 10 µM, compound concentration 10 uM, replicate 2
[15] = 48 h, 1 µM, compound concentration 1 uM, replicate 1
[16] = 48 h, 1 µM, compound concentration 1 uM, replicate 2
[17] = 48 h, 10 µM, compound concentration 10 uM, replicate 1
[18] = 48 h, 10 µM, compound concentration 10 uM, replicate 2

Oc1cccc(-c2nc(N3CCOCC3)c3oc4ncccc4c3n2)c1 [PI-103]
Growth Rate (Fibroblast [1]; 0 h, replicate number 2, timepoint 0 hours): 0
Growth Rate (Fibroblast [1]; [3]): 0
Growth Rate (Fibroblast [1]; [4]): 0
Growth Rate (Fibroblast [1]; [5]): 0
Growth Rate (Fibroblast [1]; [6]): 0
Growth Rate (U2OS; 0 h, replicate number 1, timepoint 0 hours): 0
Growth Rate (U2OS; [3]): 1
Growth Rate (U2OS; [4]): 1
Growth Rate (U2OS; [5]): 0
Growth Rate (U2OS; 18 h, replicate number 2, timepoint 18 hours): 1
Growth Rate (U2OS; [6]): 0
Growth Rate (U2OS; 24 h, replicate number 2, timepoint 24 hours): 1
Population Apoptotic (%) (Fibroblast [2]; [7]): 64%
Population Fragmented Nuclei (%) (Fibroblast [2]; [7]): 32%
Population Healthy Nuclei (%) (Fibroblast [2]; [7]): 39%
Population Hoechst High Intensity Objects (%) (Fibroblast [2]; [7]): 12%
Population Membrane Permeable-Phenotype (%) (Fibroblast [2]; [7]): 14%
Population Mitochondria Different-Phenotype (%) (Fibroblast [2]; [7]): 1%
Population Mitotic Cells (%) (Fibroblast [2]; [7]): 36%
Population Normal (%) (Fibroblast [2]; [7]): 87%
Population Pyknosed Nuclei (%) (Fibroblast [2]; [7]): 28%
Population Tubulin-Different-Phenotype (%) (Fibroblast [2]; [7]): 17%
Total Cell Count (Fibroblast [2]; [7]): 199
Population Apoptotic (%) (Fibroblast [2]; [8]): 47%
Population Fragmented Nuclei (%) (Fibroblast [2]; [8]): 10%
Population Healthy Nuclei (%) (Fibroblast [2]; [8]): 63%
Population Hoechst High Intensity Objects (%) (Fibroblast [2]; [8]): 5%
Population Membrane Permeable-Phenotype (%) (Fibroblast [2]; [8]): 2%
Population Mitochondria Different-Phenotype (%) (Fibroblast [2]; [8]): 7%
Population Mitotic Cells (%) (Fibroblast [2]; [8]): 52%
Population Normal (%) (Fibroblast [2]; [8]): 94%
Population Pyknosed Nuclei (%) (Fibroblast [2]; [8]): 26%
Population Tubulin-Different-Phenotype (%) (Fibroblast [2]; [8]): 0%
Total Cell Count (Fibroblast [2]; [8]): 73
Population Apoptotic (%) (Fibroblast [2]; [9]): 70%
Population Fragmented Nuclei (%) (Fibroblast [2]; [9]): 34%
Population Healthy Nuclei (%) (Fibroblast [2]; [9]): 34%
Population Hoechst High Intensity Objects (%) (Fibroblast [2]; [9]): 23%
Population Membrane Permeable-Phenotype (%) (Fibroblast [2]; [9]): 33%
Population Mitochondria Different-Phenotype (%) (Fibroblast [2]; [9]): 16%
Population Mitotic Cells (%) (Fibroblast [2]; [9]): 29%
Population Normal (%) (Fibroblast [2]; [9]): 76%
Population Pyknosed Nuclei (%) (Fibroblast [2]; [9]): 30%
Population Tubulin-Different-Phenotype (%) (Fibroblast [2]; [9]): 77%
Total Cell Count (Fibroblast [2]; [9]): 135
Population Apoptotic (%) (Fibroblast [2]; [10]): 36%
Population Fragmented Nuclei (%) (Fibroblast [2]; [10]): 18%
Population Healthy Nuclei (%) (Fibroblast [2]; [10]): 39%
Population Hoechst High Intensity Objects (%) (Fibroblast [2]; [10]): 5%
Population Mitochondria Different-Phenotype (%) (Fibroblast [2]; [10]): 59%
Population Mitotic Cells (%) (Fibroblast [2]; [10]): 63%
Population Normal (%) (Fibroblast [2]; [10]): 94%
Population Pyknosed Nuclei (%) (Fibroblast [2]; [10]): 41%
Population Tubulin-Different-Phenotype (%) (Fibroblast [2]; [10]): 83%
Total Cell Count (Fibroblast [2]; [10]): 69
Population Apoptotic (%) (Fibroblast [2]; [11]): 64%
Population Fragmented Nuclei (%) (Fibroblast [2]; [11]): 30%
Population Healthy Nuclei (%) (Fibroblast [2]; [11]): 46%
Population Hoechst High Intensity Objects (%) (Fibroblast [2]; [11]): 14%
Population Membrane Permeable-Phenotype (%) (Fibroblast [2]; [11]): 18%
Population Mitochondria Different-Phenotype (%) (Fibroblast [2]; [11]): 5%
Population Mitotic Cells (%) (Fibroblast [2]; [11]): 35%
Population Normal (%) (Fibroblast [2]; [11]): 85%
Population Pyknosed Nuclei (%) (Fibroblast [2]; [11]): 22%
Population Tubulin-Different-Phenotype (%) (Fibroblast [2]; [11]): 30%
Total Cell Count (Fibroblast [2]; [11]): 189
Population Apoptotic (%) (Fibroblast [2]; [12]): 75%
Population Fragmented Nuclei (%) (Fibroblast [2]; [12]): 14%
Population Healthy Nuclei (%) (Fibroblast [2]; [12]): 69%
Population Hoechst High Intensity Objects (%) (Fibroblast [2]; [12]): 6%
Population Membrane Permeable-Phenotype (%) (Fibroblast [2]; [12]): 3%
Population Mitochondria Different-Phenotype (%) (Fibroblast [2]; [12]): 3%
Population Mitotic Cells (%) (Fibroblast [2]; [12]): 25%
Population Normal (%) (Fibroblast [2]; [12]): 93%
Population Pyknosed Nuclei (%) (Fibroblast [2]; [12]): 16%
Population Tubulin-Different-Phenotype (%) (Fibroblast [2]; [12]): 1%
Total Cell Count (Fibroblast [2]; [12]): 73
Population Apoptotic (%) (Fibroblast [2]; [13]): 66%
Population Fragmented Nuclei (%) (Fibroblast [2]; [13]): 32%
Population Healthy Nuclei (%) (Fibroblast [2]; [13]): 32%
Population Hoechst High Intensity Objects (%) (Fibroblast [2]; [13]): 32%
Population Membrane Permeable-Phenotype (%) (Fibroblast [2]; [13]): 37%
Population Mitochondria Different-Phenotype (%) (Fibroblast [2]; [13]): 12%
Population Mitotic Cells (%) (Fibroblast [2]; [13]): 33%
Population Normal (%) (Fibroblast [2]; [13]): 67%
Population Pyknosed Nuclei (%) (Fibroblast [2]; [13]): 36%
Population Tubulin-Different-Phenotype (%) (Fibroblast [2]; [13]): 70%
Total Cell Count (Fibroblast [2]; [13]): 111
Population Apoptotic (%) (Fibroblast [2]; [14]): 50%
Population Fragmented Nuclei (%) (Fibroblast [2]; [14]): 28%
Population Healthy Nuclei (%) (Fibroblast [2]; [14]): 24%
Population Hoechst High Intensity Objects (%) (Fibroblast [2]; [14]): 4%
Population Membrane Permeable-Phenotype (%) (Fibroblast [2]; [14]): 44%
Population Mitochondria Different-Phenotype (%) (Fibroblast [2]; [14]): 75%
Population Mitotic Cells (%) (Fibroblast [2]; [14]): 49%
Population Normal (%) (Fibroblast [2]; [14]): 95%
Population Pyknosed Nuclei (%) (Fibroblast [2]; [14]): 47%
Population Tubulin-Different-Phenotype (%) (Fibroblast [2]; [14]): 89%
Total Cell Count (Fibroblast [2]; [14]): 80
Population Apoptotic (%) (Fibroblast [2]; [15]): 33%
Population Fragmented Nuclei (%) (Fibroblast [2]; [15]): 33%
Population Healthy Nuclei (%) (Fibroblast [2]; [15]): 53%
Population Membrane Permeable-Phenotype (%) (Fibroblast [2]; [15]): 20%
Population Mitochondria Different-Phenotype (%) (Fibroblast [2]; [15]): 5%
Population Mitotic Cells (%) (Fibroblast [2]; [15]): 66%
Population Pyknosed Nuclei (%) (Fibroblast [2]; [15]): 12%
Population Tubulin-Different-Phenotype (%) (Fibroblast [2]; [15]): 22%
Total Cell Count (Fibroblast [2]; [15]): 163
Population Apoptotic (%) (Fibroblast [2]; [16]): 60%
Population Fragmented Nuclei (%) (Fibroblast [2]; [16]): 32%
Population Healthy Nuclei (%) (Fibroblast [2]; [16]): 62%
Population Hoechst High Intensity Objects (%) (Fibroblast [2]; [16]): 14%
Population Membrane Permeable-Phenotype (%) (Fibroblast [2]; [16]): 34%
Population Mitochondria Different-Phenotype (%) (Fibroblast [2]; [16]): 8%
Population Mitotic Cells (%) (Fibroblast [2]; [16]): 40%
Population Normal (%) (Fibroblast [2]; [16]): 85%
Population Pyknosed Nuclei (%) (Fibroblast [2]; [16]): 4%
Population Tubulin-Different-Phenotype (%) (Fibroblast [2]; [16]): 47%
Total Cell Count (Fibroblast [2]; [16]): 129
Population Apoptotic (%) (Fibroblast [2]; [17]): 46%
Population Fragmented Nuclei (%) (Fibroblast [2]; [17]): 35%
Population Healthy Nuclei (%) (Fibroblast [2]; [17]): 43%
Population Hoechst High Intensity Objects (%) (Fibroblast [2]; [17]): 33%
Population Membrane Permeable-Phenotype (%) (Fibroblast [2]; [17]): 34%
Population Mitochondria Different-Phenotype (%) (Fibroblast [2]; [17]): 12%
Population Mitotic Cells (%) (Fibroblast [2]; [17]): 53%
Population Normal (%) (Fibroblast [2]; [17]): 66%
Population Pyknosed Nuclei (%) (Fibroblast [2]; [17]): 20%
Population Tubulin-Different-Phenotype (%) (Fibroblast [2]; [17]): 68%
Total Cell Count (Fibroblast [2]; [17]): 110
Population Apoptotic (%) (Fibroblast [2]; [18]): 78%
Population Fragmented Nuclei (%) (Fibroblast [2]; [18]): 36%
Population Healthy Nuclei (%) (Fibroblast [2]; [18]): 42%
Population Hoechst High Intensity Objects (%) (Fibroblast [2]; [18]): 40%
Population Membrane Permeable-Phenotype (%) (Fibroblast [2]; [18]): 20%
Population Mitochondria Different-Phenotype (%) (Fibroblast [2]; [18]): 24%
Population Mitotic Cells (%) (Fibroblast [2]; [18]): 21%
Population Normal (%) (Fibroblast [2]; [18]): 59%
Population Tubulin-Different-Phenotype (%) (Fibroblast [2]; [18]): 58%
Total Cell Count (Fibroblast [2]; [18]): 114
Growth Rate (HEK-293T; [3]): 0
Growth Rate (HEK-293T; [4]): 0
Growth Rate (HEK-293T; [5]): 0
Growth Rate (HEK-293T; [6]): 0
